# Measured values reported in ChEMBL document CHEMBL4689842, “EUbOPEN Chemogenomics Library wave 1” (2021).
# Where “and” joins values, the source holds several entries; their conditions need not be identical. Equal entries are not always repeated.
# Assays:
# U2OS = assay: Multiplex assay against U2OS; type: toxicity, cell-based; details: human
# In short: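 Cells stained live at seeding with Hoechst33342, BioTracker Green Microtubule Cytoskeleton Dye, MitoTracker Red and Annexin V Alexa Fluor 680 were imaged on a CQ1 microscope at 37°C and 5% CO2 after compound addition. Their classification by CellPathfinder machine-learning gating ran from Hoechst high-intensity objects versus normal cells, to healthy, pyknosed or fragmented nuclei among normal cells, to mitotic or apoptotic among pyknosed cells. Tubulin, mitochondrial-mass and membrane-permeability phenotypes are per cents of healthy-nucleus cells.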
# Fibroblast = assay: Incucyte cell viability with human fibroblast; type: toxicity, cell-based; details: 10 µM, compound concentration 10 uM; also: filed as whole numbers so only -1 and 0 and 1 occur
# [1] = 12 h, 1 µM, compound concentration 1 uM, replicate 1
# [2] = 12 h, 1 µM, compound concentration 1 uM, replicate 2
# [3] = 12 h, 10 µM, compound concentration 10 uM, replicate 1
# [4] = 12 h, 10 µM, compound concentration 10 uM, replicate 2
# [5] = 24 h, 1 µM, compound concentration 1 uM, replicate 1
# [6] = 24 h, 1 µM, compound concentration 1 uM, replicate 2
# [7] = 24 h, 10 µM, compound concentration 10 uM, replicate 1
# [8] = 24 h, 10 µM, compound concentration 10 uM, replicate 2
# [9] = 48 h, 10 µM, compound concentration 10 uM, replicate 1
# [10] = 48 h, 10 µM, compound concentration 10 uM, replicate 2
smiles,measurement,setting,value
Cc1c(Nc2ccc(S(=O)(=O)N3CCN(C)CC3)cc2F)nc2ccc(-c3cnn(C4CC4)c3)cn2c1=O,Population Apoptotic (%),U2OS; [1],12%
same,Population Fragmented Nuclei (%),U2OS; [1],4%
same,Population Healthy Nuclei (%),U2OS; [1],91%
same,Population Hoechst High Intensity Objects (%),U2OS; [1],2%
same,Population Membrane Permeable-Phenotype (%),U2OS; [1],5%
same,Population Mitochondria Different-Phenotype (%),U2OS; [1],15%
same,Population Mitotic Cells (%),U2OS; [1],87%
same,Population Normal (%),U2OS; [1],97%
same,Population Pyknosed Nuclei (%),U2OS; [1],4%
same,Population Tubulin-Different-Phenotype (%),U2OS; [1],18%
same,Total Cell Count,U2OS; [1],160
same,Population Apoptotic (%),U2OS; [2],0%
same,Population Fragmented Nuclei (%),U2OS; [2],5%
same,Population Healthy Nuclei (%),U2OS; [2],93%
same,Population Hoechst High Intensity Objects (%),U2OS; [2],8%
same,Population Membrane Permeable-Phenotype (%),U2OS; [2],10%
same,Population Mitochondria Different-Phenotype (%),U2OS; [2],17%
same,Population Mitotic Cells (%),U2OS; [2],100%
same,Population Normal (%),U2OS; [2],91%
same,Population Pyknosed Nuclei (%),U2OS; [2],1%
same,Population Tubulin-Different-Phenotype (%),U2OS; [2],15%
same,Total Cell Count,U2OS; [2],119
same,Population Apoptotic (%),U2OS; [3],29% and 44%
same,Population Fragmented Nuclei (%),U2OS; [3],21% and 30%
same,Population Healthy Nuclei (%),U2OS; [3],73% and 60%
same,Population Hoechst High Intensity Objects (%),U2OS; [3],34% and 46%
same,Population Mitotic Cells (%),U2OS; [3],70% and 55%
same,Population Normal (%),U2OS; [3],65% and 53%
same,Population Pyknosed Nuclei (%),U2OS; [3],5% and 8%
same,Population Tubulin-Different-Phenotype (%),U2OS; [3],12% and 27%
same,Total Cell Count,U2OS; [3],201 and 120
same,Population Fragmented Nuclei (%),U2OS; [4],56%
same,Population Healthy Nuclei (%),U2OS; [4],42% and 39%
same,Population Hoechst High Intensity Objects (%),U2OS; [4],41% and 58%
same,Population Membrane Permeable-Phenotype (%),U2OS; [4],17% and 8%
same,Population Mitochondria Different-Phenotype (%),U2OS; [4],11% and 23%
same,Population Mitotic Cells (%),U2OS; [4],80% and 35%
same,Population Normal (%),U2OS; [4],58% and 41%
same,Population Pyknosed Nuclei (%),U2OS; [4],1% and 3%
same,Population Tubulin-Different-Phenotype (%),U2OS; [4],11% and 8%
same,Population Apoptotic (%),U2OS; [5],0%
same,Population Fragmented Nuclei (%),U2OS; [5],1%
same,Population Healthy Nuclei (%),U2OS; [5],95%
same,Population Hoechst High Intensity Objects (%),U2OS; [5],1%
same,Population Membrane Permeable-Phenotype (%),U2OS; [5],7%
same,Population Mitochondria Different-Phenotype (%),U2OS; [5],7%
same,Population Mitotic Cells (%),U2OS; [5],100%
same,Population Normal (%),U2OS; [5],98%
same,Population Pyknosed Nuclei (%),U2OS; [5],2%
same,Population Tubulin-Different-Phenotype (%),U2OS; [5],17%
same,Total Cell Count,U2OS; [5],173
same,Population Apoptotic (%),U2OS; [6],11%
same,Population Fragmented Nuclei (%),U2OS; [6],4%
same,Population Healthy Nuclei (%),U2OS; [6],89%
same,Population Hoechst High Intensity Objects (%),U2OS; [6],3%
same,Population Membrane Permeable-Phenotype (%),U2OS; [6],8%
same,Population Mitochondria Different-Phenotype (%),U2OS; [6],29%
same,Population Mitotic Cells (%),U2OS; [6],88%
same,Population Normal (%),U2OS; [6],96%
same,Population Pyknosed Nuclei (%),U2OS; [6],6%
same,Population Tubulin-Different-Phenotype (%),U2OS; [6],20%
same,Total Cell Count,U2OS; [6],122
same,Population Apoptotic (%),U2OS; [7],29% and 32%
same,Population Fragmented Nuclei (%),U2OS; [7],15% and 33%
same,Population Healthy Nuclei (%),U2OS; [7],77% and 56%
same,Population Hoechst High Intensity Objects (%),U2OS; [7],27% and 49%
same,Population Membrane Permeable-Phenotype (%),U2OS; [7],14% and 7%
same,Population Mitochondria Different-Phenotype (%),U2OS; [7],8% and 22%
same,Population Mitotic Cells (%),U2OS; [7],70% and 67%
same,Population Normal (%),U2OS; [7],72% and 50%
same,Population Pyknosed Nuclei (%),U2OS; [7],6% and 10%
same,Population Tubulin-Different-Phenotype (%),U2OS; [7],7% and 16%
same,Total Cell Count,U2OS; [7],284 and 128
same,Population Apoptotic (%),U2OS; [8],22% and 60%
same,Population Fragmented Nuclei (%),U2OS; [8],56% and 58%
same,Population Healthy Nuclei (%),U2OS; [8],41% and 37%
same,Population Hoechst High Intensity Objects (%),U2OS; [8],40% and 58%
same,Population Membrane Permeable-Phenotype (%),U2OS; [8],16% and 13%
same,Population Mitochondria Different-Phenotype (%),U2OS; [8],9% and 23%
same,Population Mitotic Cells (%),U2OS; [8],77% and 40%
same,Population Normal (%),U2OS; [8],59% and 41%
same,Population Pyknosed Nuclei (%),U2OS; [8],2% and 3%
same,Population Tubulin-Different-Phenotype (%),U2OS; [8],8% and 13%
same,Population Apoptotic (%),U2OS; [9],43%
same,Population Fragmented Nuclei (%),U2OS; [9],23%
same,Population Healthy Nuclei (%),U2OS; [9],67%
same,Population Hoechst High Intensity Objects (%),U2OS; [9],39%
same,Population Membrane Permeable-Phenotype (%),U2OS; [9],4%
same,Population Mitochondria Different-Phenotype (%),U2OS; [9],8%
same,Population Mitotic Cells (%),U2OS; [9],56%
same,Population Normal (%),U2OS; [9],60%
same,Population Pyknosed Nuclei (%),U2OS; [9],8%
same,Population Tubulin-Different-Phenotype (%),U2OS; [9],18%
same,Total Cell Count,U2OS; [9],130
same,Population Apoptotic (%),U2OS; [10],71%
same,Population Fragmented Nuclei (%),U2OS; [10],57%
same,Population Healthy Nuclei (%),U2OS; [10],38%
same,Population Hoechst High Intensity Objects (%),U2OS; [10],53%
same,Population Membrane Permeable-Phenotype (%),U2OS; [10],11%
same,Population Mitochondria Different-Phenotype (%),U2OS; [10],17%
same,Population Mitotic Cells (%),U2OS; [10],28%
same,Population Normal (%),U2OS; [10],46%
same,Population Pyknosed Nuclei (%),U2OS; [10],3%
same,Population Tubulin-Different-Phenotype (%),U2OS; [10],8%
same,Total Cell Count,U2OS; [10],45
same,Growth Rate,"Fibroblast; 0 h, replicate number 1, timepoint 0 hours",0
same,Growth Rate,"Fibroblast; 12 h, replicate number 1, timepoint 12 hours",1
same,Growth Rate,"Fibroblast; 18 h, replicate number 1, timepoint 18 hours",1
same,Growth Rate,"Fibroblast; 24 h, replicate number 1, timepoint 24 hours",1
